# Test results published in ChEMBL document CHEMBL2385032, “Dual-functional abeo-taxane derivatives destabilizing microtubule equilibrium and inhibiting NF-κB activation” (2013).
# Active and inactive are the calls of the source. No cut-off for these calls is given here.
# Assays:
# HEK-293T [1] = test: Inhibition of TNF-alpha induced NF-kapppaB activation in HEK293T cells at 2.50 uM incubated 1 hr prior to TNF-alpha addition measured after 18 hrs by luciferase reporter gene assay; format: cell-based; conditions: Homo sapiens
# Method in brief: (§1)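 HEK 293T cells transiently transfected 12 h with pNFκB-luc and pRL-TK, pretreated 1 h with compound (0.31–2.50 μM) or DMSO, then stimulated with TNF-α 25 ng/mL for 18 h; firefly and Renilla luciferase read by dual-luciferase assay. Data from one of three independent experiments.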
# HEK-293T [2] = test: Inhibition of TNF-alpha induced NF-kapppaB activation in HEK293T cells at 1.25 uM incubated 1 hr prior to TNF-alpha addition measured after 18 hrs by luciferase reporter gene assay; format: cell-based; conditions: Homo sapiens; method in brief: as §1
# HEK-293T [3] = test: Inhibition of TNF-alpha induced NF-kapppaB activation in HEK293T cells at 0.62 uM incubated 1 hr prior to TNF-alpha addition measured after 18 hrs by luciferase reporter gene assay; format: cell-based; conditions: Homo sapiens; method in brief: as §1
# HEK-293T [4] = test: Inhibition of TNF-alpha induced NF-kapppaB activation in HEK293T cells incubated 1 hr prior to TNF-alpha addition measured after 18 hrs by luciferase reporter gene assay; format: cell-based; conditions: Homo sapiens; method in brief: as §1
# HCT-116 [5] = test: Cell cycle arrest in human HCT116 cells assessed as accumulation at G0/G1 phase at 2 uM after 12 hrs by propidium iodide staining-based FACS analysis (reference value: 54.63 to 55.88 %); format: functional
# HCT-116 [6] = test: Cell cycle arrest in human HCT116 cells assessed as accumulation at G0/G1 phase at 1 uM after 12 hrs by propidium iodide staining-based FACS analysis (reference value: 54.63 to 55.88 %); format: functional
# HCT-116 [7] = test: Cell cycle arrest in human HCT116 cells assessed as accumulation at S phase at 2 uM after 12 hrs by propidium iodide staining-based FACS analysis (reference value: 20.48 to 23.62 %); format: functional
# HCT-116 [8] = test: Cell cycle arrest in human HCT116 cells assessed as accumulation at S phase at 1 uM after 12 hrs by propidium iodide staining-based FACS analysis (reference value: 20.48 to 23.62 %); format: functional
# HCT-116 [9] = test: Cell cycle arrest in human HCT116 cells assessed as accumulation at G2/M phase after 12 hrs by propidium iodide staining-based FACS analysis; format: functional
# HCT-116 [10] = test: Cell cycle arrest in human HCT116 cells assessed as reduction in G0/G1 phase after 12 hrs by propidium iodide staining-based FACS analysis; format: functional
# HCT-116 [11] = test: Cell cycle arrest in human HCT116 cells assessed as accumulation at G2/M phase at 1 uM after 12 hrs by propidium iodide staining-based FACS analysis (reference value: 20.40 to 22.32 %); format: functional
# Homo sapiens [12] = species on record: Homo sapiens; test: Induction of microtubule depolymerization in human PC3 interphase cells at 5 uM after 24 hrs by DAPI staining-based immunofluorescence microscopic analysis; format: cell-based
# Method in brief: (§2)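 PC-3 cells grown on chamber slides 36 h, then treated 24 h (test agents 2, 5 or 10 μM; reference agents 200 nM); fixed in 4% paraformaldehyde, permeabilized with 0.5% Triton X-100, stained with anti-α-tubulin monoclonal plus FITC secondary and DAPI for nuclei; spindle and microtubule morphology by fluorescence microscopy.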
# Homo sapiens [13] = species on record: Homo sapiens; test: Induction of microtubule depolymerization in human PC3 mitotic cells assessed as abnormal spindles at 5 uM after 24 hrs by DAPI staining-based immunofluorescence microscopic analysis; format: cell-based; method in brief: as §2
# Tubulin (Homo sapiens) = Tubulin (Homo sapiens) (UniProt P68371+Q9H4B7+P0DPH7+P68366+Q13509+Q71U36+P04350+Q3ZCM7+P07437+P68363+Q9BQE3+Q6PEY2+Q13885+Q9BVA1+Q9BUF5); test: Inhibition of tubulin (unknown origin) polymerization assessed as destabilization of microtubule at 15 uM by fluorescence assay; format: protein-complex assay
# Method in brief: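 Cell-free tubulin polymerization kit; tubulin mixed with DMSO control, 500 μM CaCl2, 3 μM paclitaxel or test compounds at 15 or 30 μM; polymerization followed kinetically by fluorescence, excitation 340 nm, emission 420 nm, in a temperature-regulated fluorimeter. Three independent experiments in triplicate.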
# HCT-116 [14] = test: Induction of apoptosis in human HCT116 cells assessed as late apoptotic cells at 2 uM after 24 hrs by AnnexinV-FITC/PI staining-based flow cytometry (reference value: 2.53 %); format: functional
# HCT-116 [15] = test: Induction of apoptosis in human HCT116 cells assessed as early apoptotic cells at 2 uM after 24 hrs by AnnexinV-FITC/PI staining-based flow cytometry (reference value: 2.17 %); format: functional
# HCT-116 [16] = test: Induction of apoptosis in human HCT116 cells assessed as late apoptotic cells at 1 uM after 24 hrs by AnnexinV-FITC/PI staining-based flow cytometry (reference value: 2.53 %); format: functional
# HCT-116 [17] = test: Induction of apoptosis in human HCT116 cells assessed as early apoptotic cells at 1 uM after 24 hrs by AnnexinV-FITC/PI staining-based flow cytometry (reference value: 2.17 %); format: functional
# HCT-116 [18] = test: Induction of apoptosis in human HCT116 cells at 2 uM after 24 hrs by AnnexinV-FITC/PI staining-based flow cytometry; format: functional
# HCT-116 [19] = test: Induction of apoptosis in human HCT116 cells at 1 uM after 24 hrs by AnnexinV-FITC/PI staining-based flow cytometry; format: functional
# HCT-116 [20] = test: Induction of apoptosis in human HCT116 cells after 24 hrs by AnnexinV-FITC/PI staining-based flow cytometry; format: functional, cell-based
# T47D = test: Cytotoxicity against human T47D cells; format: functional
# Method in brief: (§3)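 NCI-60 human tumor cell line screen run by standard NCI protocol: single-dose prescreen at 10 μM, then multi-dose testing of compounds giving over 50% growth inhibition; GI50 = concentration for 50% growth inhibition.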
# DU-145 = test: Cytotoxicity against human DU145 cells; format: functional; method in brief: as §3
# OVCAR-3 = test: Cytotoxicity against human OVCAR3 cells; format: functional; method in brief: as §3
# RXF 393 = test: Cytotoxicity against human RXF393 cells; format: functional; method in brief: as §3
# LOX IMVI = test: Cytotoxicity against human LOXIMVI cells; format: functional
# SNB-19 = test: Cytotoxicity against human SNB19 cells; format: functional; method in brief: as §3
# NCI-H322M = test: Cytotoxicity against human NCI-H322M cells; format: functional; method in brief: as §3
# HCT-116 [21] = test: Cytotoxicity against human HCT116 cells; format: functional; method in brief: as §3
# MOLT-4 = test: Cytotoxicity against human MOLT4 cells; format: functional; method in brief: as §3
# HEK-293T [22] = test: Inhibition of TNF-alpha induced NF-kapppaB activation in HEK293T cells at 1.25 to 5 uM incubated 1 hr prior to TNF-alpha addition measured after 18 hrs by luciferase reporter gene assay; format: cell-based; conditions: Homo sapiens
smiles,measurement,setting,value
C=C1C(=O)C[C@H](OC(C)=O)[C@@]2(C)[C@@H](OC(C)=O)[C@H](OC(=O)c3ccccc3)C3=C(C)[C@@H](OC(=O)[C@H](O)[C@@H](NC(=O)OC(C)(C)C)c4ccccc4)C[C@@]3(C(C)(C)O)[C@@H](OC(C)=O)[C@H]12,inhibition,HEK-293T [1],28%
same,inhibition,HEK-293T [2],12%
same,inhibition,HEK-293T [3],9%
same,inhibition,HEK-293T [4],Dose-dependent effect
same,Activity,HCT-116 [5],50.3%
same,Activity,HCT-116 [6],51.25%
same,Activity,HCT-116 [7],16.39%
same,Activity,HCT-116 [8],20.48%
same,Activity,HCT-116 [9],Dose-dependent effect
same,Activity,HCT-116 [10],Dose-dependent effect
same,Activity,HCT-116 [11],26.14%
same,Activity,Homo sapiens [12],Active
same,Activity,Homo sapiens [13],Active
same,inhibition,Tubulin (Homo sapiens),Active
same,Activity,HCT-116 [14],14.64%
same,Activity,HCT-116 [15],5.72%
same,Activity,HCT-116 [16],5.24%
same,Activity,HCT-116 [17],3.3%
same,Activity,HCT-116 [18],19.87%
same,Activity,HCT-116 [19],4.93%
same,Activity,HCT-116 [20],Dose-dependent effect
same,GI50,T47D,1.88 µM
same,GI50,DU-145,1.89 µM
same,GI50,OVCAR-3,1.69 µM
same,GI50,RXF 393,1.33 µM
same,GI50,LOX IMVI,1.7 µM
same,GI50,SNB-19,27.5 µM
same,GI50,NCI-H322M,18.8 µM
same,GI50,HCT-116 [21],1.12 µM
C=C1C(=O)C=C[C@@]2(C)[C@@H](OC(C)=O)[C@H](OC(=O)c3ccccc3)C3=C(C)[C@@H](OC(=O)[C@H](O)[C@@H](NC(=O)c4ccccc4)c4ccccc4)C[C@@]3(C(C)(C)O)[C@@H](OC(C)=O)[C@H]12,GI50,T47D,1.7 µM
same,GI50,DU-145,1.66 µM
same,GI50,OVCAR-3,1.33 µM
same,GI50,RXF 393,0.52 µM
same,GI50,LOX IMVI,1.57 µM
same,GI50,SNB-19,15.3 µM
same,GI50,NCI-H322M,4.69 µM
same,GI50,HCT-116 [21],0.77 µM
same,GI50,MOLT-4,2.48 µM
C=C1C(=O)O[C@@H]2C3O[C@]3(C)CC/C=C(\C)CC[C@@H]12 (some centres undefined),inhibition,HEK-293T [22],Active
same,GI50,OVCAR-3,19.9 µM
same,GI50,RXF 393,12.6 µM
same,GI50,SNB-19,63.1 µM
same,GI50,NCI-H322M,19.9 µM
same,GI50,HCT-116 [21],10 µM
same,GI50,MOLT-4,15.8 µM
C=C1C(=O)C=C[C@@]2(C)[C@@H](OC(C)=O)[C@H](OC(=O)c3ccccc3)C3=C(C)[C@@H](OC(=O)[C@H](O)[C@@H](NC(=O)OC(C)(C)C)c4ccccc4)C[C@@]3(C(C)(C)O)[C@@H](OC(C)=O)[C@H]12,GI50,T47D,4.78 µM
same,GI50,DU-145,6.05 µM
same,GI50,OVCAR-3,3.19 µM
same,GI50,RXF 393,2.08 µM
same,GI50,LOX IMVI,2.2 µM
same,GI50,SNB-19,> 100 µM
same,GI50,NCI-H322M,24.6 µM
same,GI50,HCT-116 [21],1.87 µM
same,GI50,MOLT-4,3.78 µM
